ChEMBL document CHEMBL1132570, “Synthesis of cytotoxic indenoisoquinoline topoisomerase I poisons” (1999)

Tests used:
DU-145 = assay: Cytotoxicity against prostate DU-145 human cancer cell line.; type: functional
In short: (§1)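 GI50 = concentration giving 50% growth inhibition, from a screen of about 55 human cancer cell lines over a 10^-8 to 10^-4 M test range. Values come from two determinations where a population standard deviation is shown, otherwise from single determinations.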

HCT-116 = assay: Cytotoxicity against colon HCT116 human cancer cell line.; type: functional; in short: as §1
MDA-MB-435 [1] = assay: In vitro cytotoxicity against MDA-MB-435 (Human breast cancer) cell line.; type: functional; in short: as §1
HOP-62 = assay: Cytotoxicity against lung HOP-62 human cancer cell line.; type: functional; in short: as §1
UACC-62 = assay: In vitro cytotoxicity against UACC-62 (Human melanoma) cell line.; type: functional; in short: as §1
OVCAR-3 = assay: Cytotoxicity against ovarian OVCAR-3 human cancer cell line.; type: functional; in short: as §1
[2] = molecular target: T1, DNA topoisomerase 1 (Homo sapiens) (UniProt P11387); assay: The activity was examined against DNA topoisomerase I mediated DNA cleavage using 3''-End-labelled 161 BP plasmid DNA.+ indicates between 20 and 50% of the activity of 1 uM camptothecin
T1 sequence (whole entry): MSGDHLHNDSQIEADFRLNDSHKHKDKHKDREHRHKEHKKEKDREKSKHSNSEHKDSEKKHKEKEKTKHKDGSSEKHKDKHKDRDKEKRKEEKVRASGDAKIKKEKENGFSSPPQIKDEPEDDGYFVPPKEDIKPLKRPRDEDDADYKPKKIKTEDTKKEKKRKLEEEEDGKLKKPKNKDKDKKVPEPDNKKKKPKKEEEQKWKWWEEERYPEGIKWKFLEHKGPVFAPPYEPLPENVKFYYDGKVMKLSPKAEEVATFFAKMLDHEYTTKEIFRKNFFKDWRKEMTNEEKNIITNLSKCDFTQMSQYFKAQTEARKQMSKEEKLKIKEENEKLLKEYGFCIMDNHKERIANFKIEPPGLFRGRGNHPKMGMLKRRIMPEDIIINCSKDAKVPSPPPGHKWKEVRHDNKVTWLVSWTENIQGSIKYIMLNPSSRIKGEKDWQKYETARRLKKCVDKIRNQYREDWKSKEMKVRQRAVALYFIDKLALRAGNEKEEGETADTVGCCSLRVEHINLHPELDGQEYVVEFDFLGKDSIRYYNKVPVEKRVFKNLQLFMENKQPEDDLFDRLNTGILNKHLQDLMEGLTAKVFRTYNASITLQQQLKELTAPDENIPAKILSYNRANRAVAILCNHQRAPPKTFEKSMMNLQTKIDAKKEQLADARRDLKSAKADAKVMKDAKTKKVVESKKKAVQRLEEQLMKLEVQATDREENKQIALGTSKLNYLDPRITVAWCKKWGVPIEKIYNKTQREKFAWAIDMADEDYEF
In short: (§2)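 A 161 bp PvuII–HindIII fragment of pBluescript SK(–) was 3'-end-labeled at the HindIII site with [α-32P]dCTP by Klenow fill-in. About 50 000 dpm per reaction was incubated with top1 and drug (0.1–300 μM) at 30 °C for 30 min, then stopped with 0.5% SDS (final). Products were run on 16% polyacrylamide/7 M urea gels at 51 °C and imaged by phosphorimager.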

SF-539 [3] = assay: Compound was tested for its cytotoxicity against CNS SF-539 Human cancer cell line; type: functional; in short: as §1
SN12C = assay: In vitro cytotoxicity against SN12C (Human renal cancer) cell line.; type: functional; in short: as §1
[4] = molecular target: T1, DNA topoisomerase 1 (Homo sapiens); assay: The activity was examined against DNA topoisomerase I mediated DNA cleavage using 3''-End-labelled 161 BP plasmid DNA. + indicates between 20 and 50% of the activity of 1 uM camptothecin; in short: as §2
[5] = molecular target: T1, DNA topoisomerase 1 (Homo sapiens); assay: The activity was examined against DNA topoisomerase I mediated DNA cleavage using 3''-End-labelled 161 BP plasmid DNA. +/- less than 20% of the activity 0f 1 uM camptothecin; in short: as §2
[6] = molecular target: T1, DNA topoisomerase 1 (Homo sapiens); assay: The activity was examined against DNA topoisomerase I mediated DNA cleavage using 3'-End-labelled 161 BP plasmid DNA; 0 indicates inactive; in short: as §2
[7] = molecular target: T1, DNA topoisomerase 1 (Homo sapiens); assay: The activity was examined against DNA topoisomerase I mediated DNA cleavage using 3'-End-labelled 161 BP plasmid DNA. 0 indicates inactive; in short: as §2
[8] = molecular target: T1, DNA topoisomerase 1 (Homo sapiens); assay: The activity was examined against DNA topoisomerase I mediated DNA cleavage using 3''-End-labelled 161 BP plasmid DNA.+/- indicates less than 20% of the activity of 1 uM camptothecin; in short: as §2
[9] = molecular target: T1, DNA topoisomerase 1 (Homo sapiens); assay: The activity was examined against DNA topoisomerase I mediated DNA cleavage using 3''-End-labelled 161 BP plasmid DNA. +/- indicates less than 20% of the activity of 1 uM camptothecin; in short: as §2
SF-539 [10] = assay: Compound was tested for its cytotoxicity against CNS SF-539 cell line; type: functional; details: Homo sapiens; in short: as §1
MDA-MB-435 [11] = assay: Compound was tested for its cytotoxicity against breast MDA-MB-435 Human cancer cell line; type: functional; in short: as §1

Row | Top1 cleavage activity [5] | Top1 cleavage activity [6] | Top1 cleavage activity [7] | Top1 cleavage activity [8] | Top1 cleavage activity [9] | Compound | GI50 (DU-145) [µM] | GI50 (HCT-116) [µM] | GI50 (MDA-MB-435 [1]) [µM] | GI50 (HOP-62) [µM] | GI50 (UACC-62) [µM] | GI50 (OVCAR-3) [µM] | Top1 cleavage activity [2] | GI50 (SF-539 [3]) [µM] | GI50 (SN12C) [µM] | Top1 cleavage activity [4] | GI50 (SF-539 [10]) [µM] | GI50 (MDA-MB-435 [11]) [µM]
1 |  |  |  |  |  | CCCCn1c2c(c3cc(OC)c(OC)cc3c1=O)C(=O)c1cc3c(cc1-2)OCO3 | 16 | 45 | > 100 | 16 | 21 | 78 | 20-50% of the activity of 1 uM camptothecin |  |  |  |  | 
2 |  |  |  |  |  | COc1cc2c3c(n(C)c(=O)c2cc1OC)-c1cc2c(cc1C3=O)OCO2 | 37 | 35 | 96 | 1.3 | 4.2 |  |  | 41 | 68 |  |  | 
3 |  |  |  |  |  | O=C1c2ccccc2-c2c1c1ccccc1c(=O)n2CCCCCO | 3.4 | 3.9 | 41 | 4.4 | 14.3 | 93 |  |  |  | 20-50% of the activity of 1 uM camptothecin |  | 
4 | +/- |  |  |  |  | CCn1c2c(c3cc(OC)c(OC)cc3c1=O)C(=O)c1cc3c(cc1-2)OCO3 | 2.3 | 2.6 | 2.6 | 2.2 | 2.1 | 3 |  | 2 | 3.6 |  |  | 
5 |  | 0 |  |  |  | COc1ccc(-n2c3c(c4cc(OC)c(OC)cc4c2=O)C(=O)c2cc4c(cc2-3)OCO4)cc1 | 76 | > 100 | > 100 | 20 | > 100 | > 100 |  | > 100 | > 100 |  |  | 
6 |  |  | 0 |  |  | CCN1C(=O)c2cc(OC)c(OC)cc2[C@@H]2[C@H]1c1cc3c(cc1[C@@H]2O)OCO3 | > 100 | > 100 | > 100 | > 100 |  | > 100 |  | > 100 | > 100 |  |  | 
7 |  |  |  | +/- |  | CCN1C(=O)c2cc(OC)c(OC)cc2[C@H]2C(=O)c3cc4c(cc3[C@H]21)OCO4 | 0.42 | 0.29 | 0.45 | 0.29 | 0.18 | 0.44 |  |  |  |  |  | 
8 |  |  |  |  |  | CCCCn1c2c(c3ccccc3c1=O)C(=O)c1cc3c(cc1-2)OCO3 | 38 | 2.9 | > 100 | 17 | 8.2 | 94 | 20-50% of the activity of 1 uM camptothecin | 9 | 37 |  |  | 
9 |  |  |  |  | +/- | COc1cc2c(cc1OC)[C@H]1C(=O)c3cc4c(cc3[C@H]1N(C)C2=O)OCO4 | 4.1 | 2 | 17 | 9.4 | 0.42 | 6.7 |  | 3.1 | 2.1 |  |  | 
10 |  |  |  |  |  | Cn1c2c(c3ccccc3c1=O)C(=O)c1cc3c(cc1-2)OCO3 | > 100 | 54 |  | 22 | > 100 | > 100 | 20-50% of the activity of 1 uM camptothecin |  | > 100 |  |  | 
11 |  |  |  |  |  | O=C(O)CCCn1c2c(c3ccccc3c1=O)C(=O)c1ccccc1-2 | 48 | 40 | > 100 | 87 | 73 | > 100 |  |  | 27 |  |  | 
12 |  |  | 0 |  |  | COc1cc2c3c(n(C)c(=O)c2cc1OC)-c1cc(OC)c(OC)c(OC)c1C3=O | > 100 | > 100 |  | > 100 | 55 | > 100 |  |  | > 100 |  | > 100 | > 100
13 |  |  |  |  |  | CC[n+]1cc2cc(OC)c(OC)cc2c2c1-c1cc3c(cc1C2)OCO3 | 58 | 13 | 14 | 22 |  | 1.9 |  | 56 | 2.7 |  |  | 
